From PMC8040281 (EClinicalMedicine, 2021)
“Also recorded” adds a separate entry of the source. Like-named read-outs stand apart in the source and are kept apart here.

Assays:
[1] = 12-lead ECG and 24-hour Holter monitoring; type: in vivo, human; conditions: ECG and Holter monitoring around first dose
Method in brief: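 Oral test compound given once daily, first two doses 3–7 days apart. 12-lead ECGs were part of safety assessments. 24-hour digital Holter monitoring was run around the first dose to detect QTc changes.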

[2] = First-in-human dose escalation: DLTs and MTD/RP2D; type: in vivo
Method in brief: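 Oral test compound once daily, starting at 60 mg/m2 (0.1 of preclinical non-severely toxic dose). Accelerated titration used 100% increments until ≥Grade 2 toxicity (alopecia excepted), then 3+3 with 25–50% steps. BSA-based dosing (actual dose −20 to +15% of calculated) later switched to flat doses to nearest 50 mg. Taxanes given IV. Toxicity graded by investigator per CTCAE v4.03.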

[3] = type: in vivo, human
[4] = clinical; conditions: human, in vivo, po
[5] = tested on: metastatic or advanced solid malignant tumors; assay: Anti-tumor activity, RECIST 1.1, investigator assessed; type: in vivo, human
Method in brief: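 Investigator-assessed RECIST 1.1 response in patients with measurable disease. Oral test compound given once daily continuously, alone or ~2 h before IV paclitaxel at label or institutional dose and schedule. Time to progression is given as a median in weeks by tumor type and KRAS status.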

[6] = tested on: NSCLC cell lines harboring KRAS mutations; conditions: nonclinical studies; ref [15]; cited from earlier work
[7] = TEAE, all dose levels, label TVB-2640 = monotherapy
[8] = across all dose levels, label TVB-2640 = monotherapy

Compound: Cc1nnc(-c2cc(C(=O)N3CCC(c4ccc(C#N)cc4)CC3)c(C)cc2C2CCC2)[nH]1 [TVB-2640]
- QTc prolonging effect [1]: no clinically relevant QTc prolonging effect; also recorded: no significant gastrointestinal or serum chemistry toxicities or evidence of QTc prolongation; also recorded: no evidence of QTc prolongation
- DLT: PPE syndrome ([2]; Grade 3 with paclitaxel, label TVB-2640 = monotherapy): 3 n
- DLTs, total number ([2]; all dose levels, label TVB-2640 = monotherapy): 6
- nature of DLTs ([2]; in vivo): reversible skin and ocular effects
- DLTs at 200 mg flat dose ([2]; label TVB-2640 = monotherapy (N = 6)): no DLTs observed
- DLT: Grade 3 corneal edema ([2]; monotherapy): 1 n
- DLT: iritis ([2]; monotherapy): 1 n
- DLT: keratitis ([2]; monotherapy): 1 n
- patients with DLTs at 250 mg flat dose ([2]; monotherapy, bilateral eye keratitis and PPE syndrome): 2 of 6
- flat dose equivalent of the MTD/RP2D ([2]; monotherapy, depending on body surface area): 150 to 200 mg
- Any TEAE ([3]; Any Grade, N = 76 monotherapy, N = 55 + paclitaxel): 75 (98.7) n (%)
- Blood and lymphatic system disorders ([3]; TEAE, Any Grade): 11 (14•5) n (%)
- Eye disorders ([3]; TEAE, Any Grade): 38 (50.0) n (%)
- Gastrointestinal disorders ([3]; TEAE, Any Grade): 52 (68.4) n (%)
- Infections and infestations ([3]; TEAE, Any Grade): 36 (47.4) n (%)
- Investigations ([3]; TEAE, Any Grade): 22 (28•9) n (%)
- Metabolism and nutrition system disorders ([3]; TEAE, Any Grade): 31 (40•8) n (%)
- Musculoskeletal and connective tissue disorders ([3]; TEAE, Any Grade): 20 (26•3) n (%)
- Nervous system disorders ([3]; TEAE, Any Grade): 27 (35•5) n (%)
- Respiratory, thoracic, and mediastinal disorders ([3]; TEAE, Any Grade): 34 (44•7) n (%)
- Skin and subcutaneous tissue disorders ([3]; TEAE, Any Grade): 63 (82.9) n (%)
- PPE syndrome, incidence [3, 7]: 46%
- alopecia, incidence [3, 7]: 61%
- fatigue, incidence [3, 7]: 37%
- decreased appetite, incidence ([3]; TEAE, monotherapy): 26%
- dry eye, incidence ([3]; TEAE, monotherapy): 17%
- dry skin, incidence ([3]; TEAE, monotherapy): 22%
- lacrimation increased, incidence ([3]; TEAE, monotherapy): 13%
- rash, incidence ([3]; TEAE, monotherapy): 11%
- skin exfoliation, incidence ([3]; TEAE, monotherapy): 12%
- Blood and lymphatic system disorders ([3]; TEAE, ≥Grade 3): 3 (3•9) n (%)
- Eye disorders ([3]; TEAE, ≥Grade 3): 3 (3.9) n (%)
- Gastrointestinal disorders ([3]; TEAE, ≥Grade 3): 3 (3.9) n (%)
- Infections and infestations ([3]; TEAE, ≥Grade 3): 5 (6.6) n (%)
- Investigations ([3]; TEAE, ≥Grade 3): 6 (7•9) n (%)
- Metabolism and nutrition system disorders ([3]; TEAE, ≥Grade 3): 5 (6•6) n (%)
- Musculoskeletal and connective tissue disorders ([3]; TEAE, ≥Grade 3): 3 (3•9) n (%)
- Nervous system disorders ([3]; TEAE, ≥Grade 3): 1 (1•3) n (%)
- Respiratory, thoracic, and mediastinal disorders ([3]; TEAE, ≥Grade 3): 2 (2•6) n (%)
- Skin and subcutaneous tissue disorders ([3]; TEAE, ≥Grade 3): 8 (10.5) n (%)
- adverse events resulting in dose reduction, patients [3, 8]: 28%
- adverse events resulting in treatment discontinuation, patients [3, 8]: 22%
- >Grade 2 skin or eye toxicities at the MTD ([3]; human, in vivo): no >Grade 2 skin or eye toxicities were observed
- patients with serious pneumonitis ([3]; label TVB-2640 = monotherapy): not observed
- Any ≥Grade 3 TEAE ([3]; ≥Grade 3, N = 76 monotherapy, N = 55 + paclitaxel): 44 (57.9) n (%)
- Tmax [4]: ~4 h
- half-life [4]: 10 to 13 h
- PR rate (confirmed) / best response of CR or PR ([5]; 6/53 evaluable patients with paclitaxel, label TVB-2640 = monotherapy): no patient treated with monotherapy had a complete or partial response; also recorded: No patient had a best response of complete response (CR) or partial response (PR)
- time to progression (TTP), NSCLC KRAS^WT disease ([5]; median, N = 6 monotherapy, label TVB-2640 = monotherapy): 5 weeks
- time to progression (TTP), NSCLC KRAS^MUT disease ([5]; median, N = 11 monotherapy, label TVB-2640 = monotherapy): 22 weeks
- patients who experienced SD ([5]; monotherapy, 29/69 evaluable patients): 42%

Compound: TVB-3166
- sensitivity of KRAS^MUT versus KRAS^WT NSCLC cell lines to killing [6]: more sensitive to killing with FASN inhibition than KRAS wild-type (KRAS^WT) lines
